Legend:
[1] = Phototoxicity against human HaCaT cells assessed as cell viability at 1 uM after irradiation with light at 180 J/cm'2 for 30 mins by MTT assay; assay type: functional; details: light or radiation study, 0.5 h, read-out: Activity
Summary of the method: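 HaCaT screen at 1 µM porphyrin. Light 100 mW/cm² for 30 min (fluence 180 J/cm²). Viability by MTT, given as percent.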

[2] = Induction of singlet oxygen production assessed as amount of DPiBF remaining after irradiation with light at 9 mW/cm'2 for 30 mins by DPiBF photooxidation based spectrophotometric analysis (reference value: 80%); assay type: physicochemical; details: 0.5 h
Summary of the method: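 Singlet oxygen measured by DPiBF photooxidation in DMF. Light at 9 mW/cm² for 30 min. DPiBF absorbance at 415 nm reported as percent of the starting value.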

[3] = Photostability of compound in aqueous media assessed as amount of soret band remaining after irradiation with white light at 100 mW/cm'2 for 30 mins by UV-spectrophotometric analysis; assay type: physicochemical; details: read-out: Stability
Summary of the method: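 Porphyrin in aqueous medium under white light, 100 mW/cm², sampled at intervals up to 30 min. Soret band absorbance tracked and given as percent remaining of the original.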

[4] = Phototoxicity against human HaCaT cells assessed as reduction in cell viability after irradiation with white light at 120 J/cm'2 for 20 mins by MTT assay; assay type: functional, cell-based; details: light or radiation study
Summary of the method: (§1)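 HaCaT PDT at 0.01, 0.03, 0.1, 0.3 and 1 µM porphyrin (untreated control as 0). Light 100 mW/cm² for 20 min (fluence 120 J/cm²). Viability by MTT. IC50 estimated from the roughly linear concentration–viability relationship.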

[5] = Dark toxicity against human HaCaT cells assessed as reduction in cell viability at >0.1 uM after 24 hrs by MTT assay; assay type: cell-based
Summary of the method: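 HaCaT keratinocytes held with porphyrin in the dark for 24 h, no light exposure, over 0.01–1 µM (untreated control as 0). Viability read by MTT.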

[6] = Phototoxicity against human HaCaT cells assessed as cell viability at 0.01 uM after irradiation with white light at 120 J/cm'2 for 20 mins by MTT assay; assay type: functional; details: light or radiation study, read-out: Activity; summary of the method: as §1

In the case of `C1=Cc2nc1c(-c1ccccc1)c1ccc([nH]1)c(-c1ccccc1)c1nc(c(-c3ccccc3)c3ccc([nH]3)c2-c2ccccc2)C=C1`, the viability at 1 µM [1] is reported as 100%.

`O=[N+]([O-])c1ccc(-c2c3nc(c(-c4ccccc4)c4ccc([nH]4)c(-c4ccccc4)c4nc(c(-c5ccccc5)c5ccc2[nH]5)C=C4)C=C3)cc1` showed an Activity [2] of 33%, a viability at 1 µM [1] of 92.8% and a remaining at 0.5 h [3] of 96%.

Work on `C1=Cc2nc1c(-c1ccc3ccccc3c1)c1ccc([nH]1)c(-c1ccc3ccccc3c1)c1nc(c(-c3ccc4ccccc4c3)c3ccc([nH]3)c2-c2ccc3ccccc3c2)C=C1` yielded an Activity [2] of 25% and a viability at 1 µM [1] of 100%.

`C[n+]1ccc(-c2c3nc(c(-c4ccccc4)c4ccc([nH]4)c(-c4ccccc4)c4nc(c(-c5ccccc5)c5ccc2[nH]5)C=C4)C=C3)cc1.[I-]` showed an Activity [2] of 13%, a viability at 1 µM [1] of 29.4% and an IC50 [4] of 602 nM.

`C[n+]1ccc(Sc2c(F)c(F)c(-c3c4nc(c(-c5c(F)c(F)c(Sc6cc[n+](C)cc6)c(F)c5F)c5ccc([nH]5)c(-c5c(F)c(F)c(Sc6cc[n+](C)cc6)c(F)c5F)c5nc(c(-c6c(F)c(F)c(Sc7cc[n+](C)cc7)c(F)c6F)c6ccc3[nH]6)C=C5)C=C4)c(F)c2F)cc1.[I-].[I-].[I-].[I-]` gave an Activity [2] of 25%, a viability at 1 µM [1] of 20.3% and a remaining at 0.5 h [3] of 89%. For the same compound, the IC50 [4] was 240 nM.

For `C[n+]1ccc(-c2c3nc(c(-c4ccccc4)c4ccc([nH]4)c(-c4ccccc4)c4nc(c(-c5cc[n+](C)cc5)c5ccc2[nH]5)C=C4)C=C3)cc1.[I-].[I-]`, the Activity [5] was “Toxic”, the Activity [2] was 20% and the viability at 1 µM [1] was 23.2%. The viability at 0.01 µM [6] was 69%, the remaining at 0.5 h [3] was 92% and the IC50 [4] was 52.3 nM.

In the case of `C[n+]1ccc(-c2c3nc(c(-c4cc[n+](C)cc4)c4ccc([nH]4)c(-c4cc[n+](C)cc4)c4nc(c(-c5cc[n+](C)cc5)c5ccc2[nH]5)C=C4)C=C3)cc1.[I-].[I-].[I-].[I-]`, the Activity [2] is reported as 22%, the viability at 1 µM [1] is reported as 26.6% and the remaining at 0.5 h [3] is reported as 98%. It also gave an IC50 [4] of 59 nM.

With `C[n+]1ccc(-c2c3nc(c(-c4cc[n+](C)cc4)c4ccc([nH]4)c(-c4cc[n+](C)cc4)c4nc(c(-c5ccccc5)c5ccc2[nH]5)C=C4)C=C3)cc1.[I-].[I-].[I-]` the Activity [2] was 12%, the viability at 1 µM [1] was 23.9% and the remaining at 0.5 h [3] was 97%. It also gave an IC50 [4] of 67 nM.

`COc1ccc(-c2c3nc(c(-c4ccc(OC)cc4)c4ccc([nH]4)c(-c4ccc(OC)cc4)c4nc(c(-c5ccc(OC)cc5)c5ccc2[nH]5)C=C4)C=C3)cc1` gave an Activity [2] of 28%, a viability at 1 µM [1] of 100% and a remaining at 0.5 h [3] of 97%.

For `Cc1ccc(-c2c3nc(c(-c4ccc(C)cc4)c4ccc([nH]4)c(-c4ccc(C)cc4)c4nc(c(-c5ccc(C)cc5)c5ccc2[nH]5)C=C4)C=C3)cc1`, the viability at 1 µM [1] was 100%.

With `O=S(=O)([O-])c1ccc(-c2c3nc(c(-c4ccc(S(=O)(=O)[O-])cc4)c4ccc([nH]4)c(-c4ccc(S(=O)(=O)[O-])cc4)c4nc(c(-c5ccc(S(=O)(=O)[O-])cc5)c5ccc2[nH]5)C=C4)C=C3)cc1.[Na+].[Na+].[Na+].[Na+]` the Activity [2] was 24%, the viability at 1 µM [1] was 76.1% and the remaining at 0.5 h [3] was 91%.

For `CC(=O)Oc1ccc(-c2c3nc(c(-c4ccc(OC(C)=O)cc4)c4ccc([nH]4)c(-c4ccc(OC(C)=O)cc4)c4nc(c(-c5ccc(OC(C)=O)cc5)c5ccc2[nH]5)C=C4)C=C3)cc1`, the Activity [2] was 29%, the viability at 1 µM [1] was 100% and the remaining at 0.5 h [3] was 83%.

Compound `C[n+]1ccc(-c2c3nc(c(-c4ccccc4)c4nc(c(-c5cc[n+](C)cc5)c5ccc([nH]5)c(-c5ccccc5)c5ccc2[nH]5)C=C4)C=C3)cc1.[I-].[I-]` has an Activity [2] of 18%, a viability at 1 µM [1] of 19.5% and a remaining at 0.5 h [3] of 91%. It also gave an IC50 [4] of 136 nM.

In the case of `Nc1ccc(-c2c3nc(c(-c4ccccc4)c4ccc([nH]4)c(-c4ccccc4)c4nc(c(-c5ccccc5)c5ccc2[nH]5)C=C4)C=C3)cc1`, the Activity [2] is reported as 59%, the viability at 1 µM [1] is reported as 100% and the remaining at 0.5 h [3] is reported as 96%.

`O=[N+]([O-])c1ccc(-c2c3nc(c(-c4ccccc4)c4ccc([nH]4)c(-c4ccc([N+](=O)[O-])cc4)c4nc(c(-c5ccccc5)c5ccc2[nH]5)C=C4)C=C3)cc1` gave an Activity [2] of 28%, a viability at 1 µM [1] of 95.2% and a remaining at 0.5 h [3] of 97%.

Work on `Clc1ccc(-c2c3nc(c(-c4ccc(Cl)cc4)c4ccc([nH]4)c(-c4ccc(Cl)cc4)c4nc(c(-c5ccc(Cl)cc5)c5ccc2[nH]5)C=C4)C=C3)cc1` yielded a viability at 1 µM [1] of 100%.

From ChEMBL document CHEMBL3875199, “Photodynamic effect of meso-(aryl)porphyrins and meso-(1-methyl-4-pyridinium)porphyrins on HaCaT keratinocytes” (Bioorg Med Chem Lett, 2017)
